Assay results as given in ChEMBL document CHEMBL1155539, “Discovery of 4-[1-[([1-[4-(trifluoromethyl)benzyl]-1H-indol-7-yl]carbonyl)amino]cyclopropyl]benzoic acid (MF-766), a highly potent and selective EP4 antagonist for treating inflammatory pain” (Bioorg Med Chem Lett, 2010).

Assays:
[1] = target: Prostaglandin E2 receptor EP2 subtype (Homo sapiens, UniProt P43116); test: Displacement of [3H]PGE2 from human prostanoid EP2 receptor expressed in HEK293-EBNA cells after 60 mins by scintillation counting; format: cell-based
[2] = target: T1, Prostaglandin D2 receptor (Homo sapiens, UniProt Q13258); test: Displacement of [3H]PGD2 from human Prostanoid DP1 receptor expressed in HEK293-EBNA cells after 60 mins by scintillation counting; format: cell-based
T1 sequence (Q13258 whole entry): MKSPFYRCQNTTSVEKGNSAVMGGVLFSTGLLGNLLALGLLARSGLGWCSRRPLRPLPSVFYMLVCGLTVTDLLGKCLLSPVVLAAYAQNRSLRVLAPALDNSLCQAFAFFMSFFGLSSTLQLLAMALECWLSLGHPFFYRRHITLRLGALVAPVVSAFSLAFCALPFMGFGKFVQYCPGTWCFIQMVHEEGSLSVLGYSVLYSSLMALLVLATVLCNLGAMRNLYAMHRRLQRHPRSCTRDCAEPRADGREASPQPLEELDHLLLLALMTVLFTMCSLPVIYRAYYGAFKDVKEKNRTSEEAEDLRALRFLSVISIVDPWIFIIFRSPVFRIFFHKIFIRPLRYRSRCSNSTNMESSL

[3] = target: T2, Thromboxane A2 receptor (Homo sapiens, UniProt P21731); test: Displacement of [3H]SQ-29548 from human prostanoid TP receptor expressed in HEK293-EBNA cells after 60 mins by scintillation counting; format: cell-based
T2 sequence (P21731 whole entry): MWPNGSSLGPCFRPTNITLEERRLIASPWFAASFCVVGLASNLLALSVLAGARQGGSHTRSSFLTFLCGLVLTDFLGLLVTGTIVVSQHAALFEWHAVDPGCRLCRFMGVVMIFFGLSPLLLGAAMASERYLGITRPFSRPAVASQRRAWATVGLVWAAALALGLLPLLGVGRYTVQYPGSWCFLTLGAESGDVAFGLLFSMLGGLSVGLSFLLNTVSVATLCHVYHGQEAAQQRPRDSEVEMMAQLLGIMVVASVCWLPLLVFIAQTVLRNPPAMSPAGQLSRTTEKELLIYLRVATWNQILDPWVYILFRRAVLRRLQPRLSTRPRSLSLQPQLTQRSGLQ

[4] = target: T3, Prostaglandin E2 receptor EP4 subtype (Homo sapiens, UniProt P35408); test: Antagonist activity at human prostanoid EP4 receptor expressed in HEK293 cells assessed as inhibition of PGE2-induced cAMP accumulation by scintillation proximity assay; format: functional, cell-based
How it was run: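 Read-out was inhibition of PGE2-induced cAMP accumulation at EP4. Values are means from at least two independent experiments.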

[5] = target: Prostaglandin F2-alpha receptor (Homo sapiens, UniProt P43088); test: Displacement of [3H]PGF2alpha from human prostanoid FP receptor expressed in HEK293-EBNA cells after 60 mins by scintillation counting; format: cell-based
[6] = target: T4, Prostaglandin E2 receptor EP3 subtype (Homo sapiens, UniProt P43115); test: Displacement of [3H]PGE2 from human prostanoid EP3 receptor expressed in HEK293-EBNA cells after 60 mins by scintillation counting; format: cell-based
T4 sequence (P43115 whole entry): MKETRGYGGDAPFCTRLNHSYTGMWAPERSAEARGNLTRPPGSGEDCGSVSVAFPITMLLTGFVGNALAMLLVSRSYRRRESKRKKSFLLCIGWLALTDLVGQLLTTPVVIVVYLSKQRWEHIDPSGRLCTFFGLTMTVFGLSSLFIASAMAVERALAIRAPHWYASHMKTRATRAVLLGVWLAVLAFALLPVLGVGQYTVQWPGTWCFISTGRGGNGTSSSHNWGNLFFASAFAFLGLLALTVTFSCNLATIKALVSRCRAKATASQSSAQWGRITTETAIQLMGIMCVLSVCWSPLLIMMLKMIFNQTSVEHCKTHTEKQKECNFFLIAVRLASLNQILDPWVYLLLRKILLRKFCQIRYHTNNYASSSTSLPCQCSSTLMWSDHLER

[7] = target: T5, Prostaglandin E2 receptor EP1 subtype (Homo sapiens, UniProt P34995); test: Displacement of [3H]PGE2 from human prostanoid EP1 receptor expressed in HEK293-EBNA cells after 60 mins by scintillation counting; format: cell-based
T5 sequence (P34995 whole entry): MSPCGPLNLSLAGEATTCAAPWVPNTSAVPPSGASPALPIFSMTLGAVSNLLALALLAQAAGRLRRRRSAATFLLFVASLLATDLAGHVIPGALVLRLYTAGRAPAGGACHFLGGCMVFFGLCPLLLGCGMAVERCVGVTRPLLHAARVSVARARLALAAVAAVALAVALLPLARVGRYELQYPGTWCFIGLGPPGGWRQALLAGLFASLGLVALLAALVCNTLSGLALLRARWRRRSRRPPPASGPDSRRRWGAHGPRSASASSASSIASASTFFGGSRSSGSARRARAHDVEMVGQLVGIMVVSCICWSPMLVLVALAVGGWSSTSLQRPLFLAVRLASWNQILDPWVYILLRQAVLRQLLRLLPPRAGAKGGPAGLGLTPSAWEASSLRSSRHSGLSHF

[8] = target: T3, Prostaglandin E2 receptor EP4 subtype; test: Displacement of [3H]PGE2 from human prostanoid EP4 receptor expressed in HEK293-EBNA cells after 60 mins by scintillation counting; format: cell-based
[9] = target: Prostacyclin receptor (Homo sapiens, UniProt P43119); test: Displacement of [3H]iloprost from human prostanoid IP receptor expressed in HEK293-EBNA cells after 60 mins by scintillation counting; format: cell-based
[10] = target: T6, Prostaglandin D2 receptor 2 (Homo sapiens, UniProt Q9Y5Y4); test: Displacement of [3H]PGD2 from human Prostanoid DP2 receptor expressed in HEK293-EBNA cells after 60 mins by scintillation counting; format: cell-based
T6 sequence (Q9Y5Y4 whole entry): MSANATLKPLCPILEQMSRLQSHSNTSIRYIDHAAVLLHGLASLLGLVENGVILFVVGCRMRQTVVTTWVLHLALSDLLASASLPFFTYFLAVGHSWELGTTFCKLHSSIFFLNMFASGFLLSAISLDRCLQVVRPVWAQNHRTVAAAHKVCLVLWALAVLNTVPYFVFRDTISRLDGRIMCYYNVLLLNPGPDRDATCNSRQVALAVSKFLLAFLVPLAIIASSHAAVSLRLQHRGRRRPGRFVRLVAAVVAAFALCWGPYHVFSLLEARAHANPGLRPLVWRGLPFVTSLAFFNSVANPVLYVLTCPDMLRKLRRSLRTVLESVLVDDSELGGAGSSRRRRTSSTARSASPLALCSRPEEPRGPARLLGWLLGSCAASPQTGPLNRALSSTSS

[11] = tested on: Rattus norvegicus; test: Antiinflammatory activity in rat assessed as inhibition of complete Freund's adjuvant-induced paw swelling administered daily once 9 days after adjuvant challenge measured on day 18; format: functional
How it was run: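 Rat adjuvant-induced arthritis model with daily dosing in mg/kg/day. Dose groups were 0, 0.001, 0.01, 0.1 and 1 mg/kg, plus a non-AIA control group. Primary and secondary paw swelling were scored as % inhibition relative to vehicle-treated arthritic rats, and ED50 was estimated from the dose–response.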

Sequence of Prostaglandin F2-alpha receptor (P43088 whole entry): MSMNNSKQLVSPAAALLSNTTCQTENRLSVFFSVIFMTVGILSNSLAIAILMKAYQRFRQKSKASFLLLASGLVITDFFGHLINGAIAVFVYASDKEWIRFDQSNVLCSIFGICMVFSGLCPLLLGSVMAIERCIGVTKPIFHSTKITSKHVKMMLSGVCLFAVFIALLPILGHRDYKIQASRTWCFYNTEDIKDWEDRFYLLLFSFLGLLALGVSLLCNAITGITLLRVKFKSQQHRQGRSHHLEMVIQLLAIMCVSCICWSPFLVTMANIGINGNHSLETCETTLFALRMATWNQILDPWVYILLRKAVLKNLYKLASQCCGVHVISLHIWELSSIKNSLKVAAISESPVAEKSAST
Sequence of Prostacyclin receptor (P43119 whole entry): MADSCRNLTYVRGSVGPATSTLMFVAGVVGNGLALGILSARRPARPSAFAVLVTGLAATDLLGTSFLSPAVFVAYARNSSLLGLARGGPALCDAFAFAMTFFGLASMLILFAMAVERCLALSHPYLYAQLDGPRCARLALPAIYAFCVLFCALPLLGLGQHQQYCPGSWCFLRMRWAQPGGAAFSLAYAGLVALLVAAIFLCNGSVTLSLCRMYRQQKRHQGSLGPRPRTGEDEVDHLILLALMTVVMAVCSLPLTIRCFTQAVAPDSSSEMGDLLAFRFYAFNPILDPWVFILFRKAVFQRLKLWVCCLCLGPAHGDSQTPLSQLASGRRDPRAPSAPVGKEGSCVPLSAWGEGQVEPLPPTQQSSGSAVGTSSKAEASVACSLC
T3 sequence (P35408 whole entry): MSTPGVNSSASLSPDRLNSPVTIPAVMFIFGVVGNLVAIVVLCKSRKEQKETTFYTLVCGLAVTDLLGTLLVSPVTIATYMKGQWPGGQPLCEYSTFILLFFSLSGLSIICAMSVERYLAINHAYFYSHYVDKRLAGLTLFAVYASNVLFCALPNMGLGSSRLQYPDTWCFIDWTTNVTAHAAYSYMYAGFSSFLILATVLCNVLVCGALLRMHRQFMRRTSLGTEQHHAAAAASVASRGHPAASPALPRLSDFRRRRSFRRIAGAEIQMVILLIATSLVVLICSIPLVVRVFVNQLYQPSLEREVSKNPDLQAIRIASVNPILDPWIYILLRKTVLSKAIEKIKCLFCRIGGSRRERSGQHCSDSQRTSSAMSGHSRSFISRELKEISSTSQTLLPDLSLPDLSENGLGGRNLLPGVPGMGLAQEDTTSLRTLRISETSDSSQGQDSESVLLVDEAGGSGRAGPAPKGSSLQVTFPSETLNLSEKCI
Sequence of Prostaglandin E2 receptor EP2 subtype (P43116 whole entry): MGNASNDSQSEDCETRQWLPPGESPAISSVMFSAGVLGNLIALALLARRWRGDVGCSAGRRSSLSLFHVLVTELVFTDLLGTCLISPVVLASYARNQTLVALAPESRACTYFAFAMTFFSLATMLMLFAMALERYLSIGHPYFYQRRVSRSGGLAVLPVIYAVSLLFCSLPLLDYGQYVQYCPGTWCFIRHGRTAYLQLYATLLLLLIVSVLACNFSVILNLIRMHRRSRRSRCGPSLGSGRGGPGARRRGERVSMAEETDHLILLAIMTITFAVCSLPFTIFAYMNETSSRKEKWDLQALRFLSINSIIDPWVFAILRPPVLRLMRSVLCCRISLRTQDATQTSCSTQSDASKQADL

| Ki [1] | Ki [2] | Ki [3] | IC50 [4] | Ki [5] | Ki [6] | Ki [7] | Ki [8] | Ki [9] | Ki [10] | Compound | ED80 [11] | ED50 [11] |
| --- | --- | --- | --- | --- | --- | --- | --- | --- | --- | --- | --- | --- |
| ≥ 100 nM | 209 nM | ≥ 100 nM | 1.12 nM | ≥ 100 nM | ≥ 100 nM | ≥ 100 nM | 0.44 nM | ≥ 100 nM | ≥ 100 nM | C[C@H](NC(=O)c1cc(Cl)cc2ccn(Cc3ccc(C(F)(F)F)cc3)c12)c1ccc(C(=O)O)cc1 | – | – |
| ≥ 930 nM | 14 nM | ≥ 930 nM | – | ≥ 930 nM | ≥ 930 nM | ≥ 930 nM | 20.1 nM | ≥ 930 nM | ≥ 930 nM | C[C@H](NC(=O)c1cccc2c(Cl)cn(Cc3cccc(Cl)c3)c12)c1ccc(C(=O)O)cc1 | – | – |
| – | 1200 nM | – | – | – | – | – | 39.5 nM | – | – | Cc1cn(Cc2cccc(Cl)c2)c2c(C(=O)N[C@@H](C)c3ccc(C(=O)O)cc3)cccc12 | – | – |
| – | 450 nM | – | – | – | – | – | 56 nM | – | – | Cc1cc2cccc(C(=O)N[C@@H](C)c3ccc(C(=O)O)cc3)c2n1Cc1cccc(Cl)c1 | – | – |
| ≥ 785 nM | 885 nM | ≥ 785 nM | 11.8 nM | ≥ 785 nM | ≥ 785 nM | ≥ 785 nM | 4.8 nM | ≥ 785 nM | ≥ 785 nM | C[C@H](NC(=O)c1cccc2ccn(Cc3cccc(C(F)(F)F)c3)c12)c1ccc(C(=O)O)cc1 | – | – |
| ≥ 260 nM | 49 nM | ≥ 260 nM | 1.4 nM | ≥ 260 nM | ≥ 260 nM | ≥ 260 nM | 0.38 nM | ≥ 260 nM | ≥ 260 nM | C[C@H](NC(=O)c1cccc2ccn(Cc3cc(Cl)cc(OC(F)(F)F)c3)c12)c1ccc(C(=O)O)cc1 | – | – |
| ≥ 580 nM | 1390 nM | ≥ 580 nM | 2.7 nM | ≥ 580 nM | ≥ 580 nM | ≥ 580 nM | 0.62 nM | ≥ 580 nM | ≥ 580 nM | C[C@H](NC(=O)c1cccc2ccn(Cc3ccc(C(F)(F)F)cc3)c12)c1ccc(C(=O)O)cc1 | – | – |
| ≥ 110 nM | 63 nM | ≥ 110 nM | 1.5 nM | ≥ 110 nM | ≥ 110 nM | ≥ 110 nM | 0.81 nM | ≥ 110 nM | ≥ 110 nM | C[C@H](NC(=O)c1cc(Cl)cc2ccn(Cc3cccc(Cl)c3)c12)c1ccc(C(=O)O)cc1 | – | – |
| ≥ 504 nM | 404 nM | ≥ 504 nM | 3.3 nM | ≥ 504 nM | ≥ 504 nM | ≥ 504 nM | 2.4 nM | ≥ 504 nM | ≥ 504 nM | C[C@H](NC(=O)c1cc(F)cc2ccn(Cc3cccc(Cl)c3)c12)c1ccc(C(=O)O)cc1 | – | – |
| ≥ 2500 nM | 16 nM | ≥ 2500 nM | 5.9 nM | ≥ 2500 nM | ≥ 2500 nM | ≥ 2500 nM | 2.7 nM | ≥ 2500 nM | ≥ 2500 nM | C[C@H](NC(=O)c1cccc2ccn(Cc3cccc(Cl)c3)c12)c1ccc(C(=O)O)cc1 | – | – |
| ≥ 1290 nM | 561 nM | ≥ 1290 nM | 1.26 nM | ≥ 1290 nM | ≥ 1290 nM | ≥ 1290 nM | 0.31 nM | ≥ 1290 nM | ≥ 1290 nM | O=C(O)c1ccc(C2(NC(=O)c3cc(Cl)cc4ccn(Cc5ccc(C(F)(F)F)cc5)c34)CC2)cc1 | – | – |
| – | – | – | – | – | – | – | – | – | – | C[C@H](NC(=O)c1cc(Cl)ccc1Oc1ccc(F)cc1)c1ccc(C(=O)O)cc1 | 11.5 mg/kg | – |
| – | – | – | – | – | – | – | – | – | – | CS(=O)(=O)c1ccc(C2=C(c3ccccc3)C(=O)OC2)cc1 [ROFECOXIB] | – | 0.7 mg/kg/day |
